The source made the active and inactive calls. No cut-off for these calls is given here.
How the values were obtained:
[1] = target: cAMP and cAMP-inhibited cGMP 3',5'-cyclic phosphodiesterase 10A (Homo sapiens, UniProt Q9Y233); assay: Inhibition of recombinant human PDE10A using [3H]cAMP as substrate by scintillation proximity assay
Summary of the method: (§1)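 Scintillation proximity assay with [³H]cAMP as substrate, measuring hydrolysis of cAMP to AMP by recombinant human PDEs 1–11. Ki values are means of at least two experiments.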

[2] = target: Phosphodiesterase 6 (Homo sapiens) (UniProt Q13956+P18545+P35913+O43924+P16499+P51160); assay: Inhibition of recombinant human PDE6 using [3H]cAMP as substrate at 3.6 uM by scintillation proximity assay; assay type: protein assay
[3] = AUC (0 to 6 hrs) in rat at 10 mg/kg, po; assay type: ADME, organism-based; parameters: time < 6 hr, dose 10 mg/kg, route oral; details: plasma
Summary of the method: (§2)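 Rat cassette-accelerated rapid screen, 10 mg/kg oral. Plasma exposure measured over 0–6 h. Brain drug concentration taken at 6 h. Brain/plasma ratio is brain over plasma drug concentration at 6 h.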

[4] = Drug uptake in rat brain at 10 mg/kg, po after 6 hrs; assay type: ADME, organism-based; parameters: dose 10 mg/kg, route oral; details: read-out: Drug uptake; summary of the method: as §2
Rattus norvegicus [5] = assay: Antipsychotic activity in CD rat assessed as inhibition of MK-801-induced hyperactivity at 30 mg/kg, po relative to control; assay type: functional, organism-based; parameters: dose 30 mg/kg
Summary of the method: (§3)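 Male CD rats habituated to locomotor activity chambers 24 h before testing. On test day, MK-801 (0.3 mg/kg, sc) co-administered with PDE10 inhibitor (po), then rats placed in apparatus. Inhibition expressed as percent of activity in inhibitor + MK-801 group relative to vehicle + MK-801 group.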

[6] = Drug uptake in CD rat brain at 30 mg/kg, po after 1 hr; assay type: ADME, organism-based; parameters: dose 30 mg/kg, route oral; details: read-out: Drug uptake
Phosphodiesterase 6 = assay: Inhibition of recombinant human PDE6 using [3H]cAMP as substrate by scintillation proximity assay; assay type: protein assay; summary of the method: as §1
Phosphodiesterase 1 = Phosphodiesterase 1 (Homo sapiens, UniProt P54750+Q01064+Q14123); assay: Inhibition of recombinant human PDE1 using [3H]cAMP as substrate by scintillation proximity assay; assay type: protein assay; summary of the method: as §1
[7] = target: Dual 3',5'-cyclic-AMP and -GMP phosphodiesterase 11A (Homo sapiens, UniProt Q9HCR9); assay: Inhibition of recombinant human PDE11 using [3H]cAMP as substrate by scintillation proximity assay; summary of the method: as §1
[8] = target: High affinity cGMP-specific 3',5'-cyclic phosphodiesterase 9A (Homo sapiens, UniProt O76083); assay: Inhibition of recombinant human PDE9 using [3H]cAMP as substrate by scintillation proximity assay; summary of the method: as §1
[9] = target: cGMP-specific 3',5'-cyclic phosphodiesterase (Homo sapiens, UniProt O76074); assay: Inhibition of recombinant human PDE5A using [3H]cAMP as substrate by scintillation proximity assay; summary of the method: as §1
Phosphodiesterase 7 = Phosphodiesterase 7 (Homo sapiens, UniProt Q13946+Q9NP56); assay: Inhibition of recombinant human PDE7 using [3H]cAMP as substrate by scintillation proximity assay; assay type: protein assay; summary of the method: as §1
[10] = Clearance in dog hepatocytes assessed per million of cells; assay type: ADME, cell-based, Canis lupus familiaris, Hepatocyte; details: read-out: CLH
[11] = Efflux ratio of permeability in human Caco2 cells; assay type: ADME, cell-based; details: Caco-2
[12] = Plasma protein binding in rat; assay type: ADME, cell-free; details: read-out: PPB (converted)
[13] = Ratio of drug level in brain to plasma in rat at 10 mg/kg, po at 6 hrs; assay type: ADME, organism-based; parameters: dose 10 mg/kg, route oral; details: read-out: BPR; summary of the method: as §2
[14] = Clearance in human hepatocytes assessed per million of cells; assay type: ADME, cell-based, Hepatocyte; details: read-out: CLH
Rattus norvegicus [15] = assay: Antipsychotic activity in po dosed CD rat assessed as inhibition of MK-801 induced hyperactivity relative to control; assay type: functional; summary of the method: as §3
[16] = Clearance in rat hepatocytes assessed per million of cells; assay type: ADME, cell-based, Hepatocyte; details: read-out: CLH
Phosphodiesterase 3 = Phosphodiesterase 3 (Homo sapiens, UniProt Q14432+Q13370); assay: Inhibition of recombinant human PDE3 using [3H]cAMP as substrate by scintillation proximity assay; assay type: protein assay; summary of the method: as §1
[17] = target: cGMP-dependent 3',5'-cyclic phosphodiesterase (Homo sapiens, UniProt O00408); assay: Inhibition of recombinant human PDE2 using [3H]cAMP as substrate by scintillation proximity assay; summary of the method: as §1
Phosphodiesterase 4 = Phosphodiesterase 4 (Homo sapiens, UniProt P27815+Q08499+Q07343+Q08493); assay: Inhibition of recombinant human PDE4 using [3H]cAMP as substrate by scintillation proximity assay; assay type: protein assay; summary of the method: as §1
[18] = Clearance in cebus monkey hepatocytes assessed per million of cells; assay type: ADME, cell-based, Hepatocyte; details: cebus capucinus, read-out: CLH
Phosphodiesterase 8 = Phosphodiesterase 8 (Homo sapiens, UniProt O95263+O60658); assay: Inhibition of recombinant human PDE8 using [3H]cAMP as substrate by scintillation proximity assay; assay type: protein assay; summary of the method: as §1
Rattus norvegicus [19] = organism: Rattus norvegicus; assay: Sedative activity in rat assessed as hypolocomotion by spontaneous locomotor activity test; assay type: organism-based; details: in vivo
Summary of the method: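 Hypolocomotion assessed in rats by spontaneous locomotor activity test, run to distinguish reversal of MK-801-induced behaviour from compound-induced hypolocomotion; ED₅₀ derived.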

[20] = AUC in dog at 2 mg/kg, po; assay type: ADME, organism-based, Canis lupus familiaris; parameters: dose 2 mg/kg, route oral; details: plasma

cAMP and cAMP-inhibited cGMP 3',5'-cyclic phosphodiesterase 10A, sequence (Q9Y233 whole entry): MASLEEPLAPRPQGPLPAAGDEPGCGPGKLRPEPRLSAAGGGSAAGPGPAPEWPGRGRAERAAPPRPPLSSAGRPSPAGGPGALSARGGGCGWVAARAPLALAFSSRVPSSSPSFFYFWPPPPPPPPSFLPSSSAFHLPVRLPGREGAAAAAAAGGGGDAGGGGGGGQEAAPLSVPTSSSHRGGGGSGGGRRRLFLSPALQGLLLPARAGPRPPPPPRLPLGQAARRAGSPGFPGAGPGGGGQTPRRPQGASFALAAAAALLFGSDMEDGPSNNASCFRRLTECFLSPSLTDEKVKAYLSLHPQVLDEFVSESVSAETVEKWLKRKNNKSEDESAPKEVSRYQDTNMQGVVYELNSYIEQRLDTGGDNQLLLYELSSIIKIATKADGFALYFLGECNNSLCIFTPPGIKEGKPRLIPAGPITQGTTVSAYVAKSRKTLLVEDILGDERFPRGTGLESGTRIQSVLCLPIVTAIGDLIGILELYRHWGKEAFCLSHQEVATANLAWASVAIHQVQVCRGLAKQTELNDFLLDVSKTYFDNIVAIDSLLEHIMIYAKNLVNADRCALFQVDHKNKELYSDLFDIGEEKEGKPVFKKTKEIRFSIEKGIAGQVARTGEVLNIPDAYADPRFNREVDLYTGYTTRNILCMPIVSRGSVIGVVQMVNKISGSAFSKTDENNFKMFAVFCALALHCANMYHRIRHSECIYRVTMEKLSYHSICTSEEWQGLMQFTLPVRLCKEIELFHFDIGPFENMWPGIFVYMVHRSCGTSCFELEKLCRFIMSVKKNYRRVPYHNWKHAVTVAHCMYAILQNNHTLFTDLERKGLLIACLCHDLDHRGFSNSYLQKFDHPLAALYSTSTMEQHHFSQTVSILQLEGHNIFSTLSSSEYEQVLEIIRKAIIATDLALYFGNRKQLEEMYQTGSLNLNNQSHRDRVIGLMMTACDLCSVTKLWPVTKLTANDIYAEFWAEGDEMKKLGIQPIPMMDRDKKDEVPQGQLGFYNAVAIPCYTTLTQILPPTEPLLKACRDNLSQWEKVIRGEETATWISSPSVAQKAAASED
High affinity cGMP-specific 3',5'-cyclic phosphodiesterase 9A, sequence (O76083 whole entry): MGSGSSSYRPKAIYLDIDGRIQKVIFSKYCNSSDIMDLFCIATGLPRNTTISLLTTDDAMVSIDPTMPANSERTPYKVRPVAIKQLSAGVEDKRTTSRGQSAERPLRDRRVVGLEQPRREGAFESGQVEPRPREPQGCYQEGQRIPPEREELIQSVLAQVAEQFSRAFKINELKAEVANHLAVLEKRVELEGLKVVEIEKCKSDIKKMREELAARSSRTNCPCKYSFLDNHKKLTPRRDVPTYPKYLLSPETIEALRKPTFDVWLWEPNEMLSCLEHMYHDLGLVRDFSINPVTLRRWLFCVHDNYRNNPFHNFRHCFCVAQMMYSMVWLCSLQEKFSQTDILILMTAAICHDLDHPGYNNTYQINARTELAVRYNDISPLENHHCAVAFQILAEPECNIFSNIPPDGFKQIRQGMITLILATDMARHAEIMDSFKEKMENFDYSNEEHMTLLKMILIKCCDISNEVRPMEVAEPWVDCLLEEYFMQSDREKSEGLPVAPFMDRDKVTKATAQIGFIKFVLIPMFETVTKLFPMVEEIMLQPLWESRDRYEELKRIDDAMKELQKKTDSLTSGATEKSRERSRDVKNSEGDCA
Dual 3',5'-cyclic-AMP and -GMP phosphodiesterase 11A, sequence (Q9HCR9 whole entry): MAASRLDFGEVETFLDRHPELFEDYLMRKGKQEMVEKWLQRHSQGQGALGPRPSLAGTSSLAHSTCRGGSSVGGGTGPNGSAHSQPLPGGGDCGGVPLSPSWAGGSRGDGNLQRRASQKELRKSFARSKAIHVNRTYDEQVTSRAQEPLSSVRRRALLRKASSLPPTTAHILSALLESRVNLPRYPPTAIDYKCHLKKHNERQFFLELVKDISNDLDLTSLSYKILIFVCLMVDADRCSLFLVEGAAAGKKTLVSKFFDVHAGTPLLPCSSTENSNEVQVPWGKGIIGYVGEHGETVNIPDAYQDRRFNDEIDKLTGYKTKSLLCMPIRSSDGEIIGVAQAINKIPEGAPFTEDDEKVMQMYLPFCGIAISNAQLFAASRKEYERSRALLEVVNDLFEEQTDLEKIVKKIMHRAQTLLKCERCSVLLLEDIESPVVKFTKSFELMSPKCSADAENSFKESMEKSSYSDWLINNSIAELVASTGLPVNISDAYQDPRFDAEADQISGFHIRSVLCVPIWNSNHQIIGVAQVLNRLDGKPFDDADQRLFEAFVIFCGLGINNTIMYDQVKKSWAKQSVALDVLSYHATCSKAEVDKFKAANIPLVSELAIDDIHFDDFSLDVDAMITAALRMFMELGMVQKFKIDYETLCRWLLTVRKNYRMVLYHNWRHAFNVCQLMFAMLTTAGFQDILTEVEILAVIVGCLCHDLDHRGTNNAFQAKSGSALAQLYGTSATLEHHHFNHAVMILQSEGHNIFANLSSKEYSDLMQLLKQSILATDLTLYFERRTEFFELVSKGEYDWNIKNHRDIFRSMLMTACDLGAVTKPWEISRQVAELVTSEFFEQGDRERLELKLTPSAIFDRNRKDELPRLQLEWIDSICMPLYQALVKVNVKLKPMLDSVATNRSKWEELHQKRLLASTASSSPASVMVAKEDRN
cGMP-dependent 3',5'-cyclic phosphodiesterase, sequence (O00408 whole entry): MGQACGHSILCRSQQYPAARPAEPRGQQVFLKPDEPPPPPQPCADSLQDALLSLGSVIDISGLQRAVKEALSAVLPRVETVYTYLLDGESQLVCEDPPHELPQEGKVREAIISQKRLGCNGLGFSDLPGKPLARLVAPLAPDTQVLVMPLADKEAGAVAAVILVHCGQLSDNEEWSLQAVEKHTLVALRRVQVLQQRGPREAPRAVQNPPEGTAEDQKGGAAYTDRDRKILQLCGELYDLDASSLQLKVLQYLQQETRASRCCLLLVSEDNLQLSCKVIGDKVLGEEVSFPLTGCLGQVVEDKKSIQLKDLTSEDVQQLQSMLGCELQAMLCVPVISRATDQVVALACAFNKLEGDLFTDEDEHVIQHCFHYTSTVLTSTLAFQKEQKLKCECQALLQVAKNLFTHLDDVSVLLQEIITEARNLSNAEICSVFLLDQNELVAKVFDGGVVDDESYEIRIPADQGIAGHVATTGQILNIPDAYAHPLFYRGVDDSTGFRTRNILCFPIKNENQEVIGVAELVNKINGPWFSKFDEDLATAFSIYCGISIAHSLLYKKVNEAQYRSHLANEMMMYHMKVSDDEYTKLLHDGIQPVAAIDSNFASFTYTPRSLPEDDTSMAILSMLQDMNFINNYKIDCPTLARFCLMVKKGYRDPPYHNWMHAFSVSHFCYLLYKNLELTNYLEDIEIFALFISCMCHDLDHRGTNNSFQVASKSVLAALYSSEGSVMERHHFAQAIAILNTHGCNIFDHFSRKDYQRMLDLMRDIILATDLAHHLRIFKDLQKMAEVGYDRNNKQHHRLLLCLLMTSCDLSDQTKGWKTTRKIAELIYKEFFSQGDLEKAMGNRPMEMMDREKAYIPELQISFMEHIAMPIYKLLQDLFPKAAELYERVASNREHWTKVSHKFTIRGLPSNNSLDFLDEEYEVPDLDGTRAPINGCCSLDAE

## COc1cc(C)c2nc3[nH]nc(C)c3c(NC3CCNCC3)c2c1
[1]
  Ki: 55 nM
[2]
  inhibition: 48%

## COc1cc(C)c2nc3[nH]nc(C)c3c(N3CCN(C(N)=O)[C@@H](C)C3)c2c1
[1]
  Ki: 3.3 nM
[3]
  AUC(0-t) at 6 h: 9.5 µM·h
[4]
  concentration at 6 h: < 10 ng/g
Rattus norvegicus [5]
  inhibition: inactive
[6]
  concentration at 1 h: 27 ng/g

## COc1cc(C)c2nc3[nH]nc(C)c3c(N3CCSCC3)c2c1
[1]
  Ki: 196 nM

## COc1cc(C)c2nc3[nH]nc(C)c3c(NCCc3ccncc3)c2c1
[1]
  Ki: 70 nM
Phosphodiesterase 6
  Ki: 554 nM

## COc1cc(C)c2nc3[nH]nc(C)c3c(NC3CCOCC3)c2c1
Phosphodiesterase 1
  Ki: >= 4793 nM
[7]
  Ki: ≥ 4.79 µM
[8]
  Ki: ≥ 4.79 µM
[9]
  Ki: 17.3 µM
[1]
  Ki: 12 nM
Phosphodiesterase 7
  Ki: >= 4793 nM
[10]
  hepatocyte CLint: 0.8 µL/min/1e6 cells
[11]
  efflux ratio: 0.7
[12]
  fraction unbound: 0.07
[13]
  Kp at 6 h: 0.7
[14]
  hepatocyte CLint: 1.7 µL/min/1e6 cells
Rattus norvegicus [15]
  ED50: 4 mg/kg
[16]
  hepatocyte CLint: 2.9 µL/min/1e6 cells
Phosphodiesterase 3
  Ki: >= 4793 nM
[17]
  Ki: ≥ 4.79 µM
[3]
  AUC(0-t) at 6 h: 11.8 µM·h
Phosphodiesterase 4
  Ki: >= 4793 nM
Phosphodiesterase 6
  Ki: 278 nM
[18]
  hepatocyte CLint: 54 µL/min/1e6 cells
Phosphodiesterase 8
  Ki: >= 4793 nM
[4]
  concentration at 6 h: 1100 ng/g
Rattus norvegicus [19]
  ED50: 23 mg/kg
[20]
  AUC: 12.5 µM·h

## COc1cc(C)c2nc3[nH]nc(C)c3c(NCC3CN(C)CCO3)c2c1 (stereo unspecified)
[1]
  Ki: 280 nM

## COc1cc(C)c2nc3[nH]nc(C)c3c(N3CCOCC3)c2c1
[1]
  Ki: 23 nM

## COc1cc(C)c2nc3[nH]nc(C)c3c(NCc3ccncc3)c2c1
[1]
  Ki: 0.6 nM
Phosphodiesterase 6
  Ki: 211 nM

## COc1cc(C)c2nc3[nH]nc(C)c3c(N3CCC(CN)CC3)c2c1
[1]
  Ki: 0.5 nM

## COc1cc(C)c2nc3[nH]nc(C)c3c(NCc3ccccn3)c2c1
[1]
  Ki: 6 nM
Phosphodiesterase 6
  Ki: 1811 nM

## COc1cc(C)c2nc3[nH]nc(C)c3c(N(C)C3CCOCC3)c2c1
[1]
  Ki: 41 nM
Phosphodiesterase 6
  Ki: 7383 nM

## COc1cc(C)c2nc3[nH]nc(C)c3c(NCC3CCCCO3)c2c1 (stereo unspecified)
[1]
  Ki: 130 nM
Phosphodiesterase 6
  Ki: 843 nM

## COc1cc(C)c2nc3[nH]nc(C)c3c(N3CCC(NC(N)=O)CC3)c2c1
[1]
  Ki: 27 nM
[4]
  concentration at 6 h: < 10 ng/g

## COc1ccc2nc3[nH]nc(C)c3c(N3CCNCC3)c2c1
[1]
  Ki: 585 nM

## COc1cc(C)c2nc3[nH]nc(C)c3c(N3CCC(C(N)=O)CC3)c2c1
[1]
  Ki: 3 nM
[4]
  concentration at 6 h: < 10 ng/g

## COc1cc(C)c2nc3[nH]nc(C)c3c(NCC3CCOCC3)c2c1
[1]
  Ki: 52 nM
Phosphodiesterase 6
  Ki: 697 nM

Source: ChEMBL document CHEMBL1938329, “The discovery of potent, selective, and orally active pyrazoloquinolines as PDE10A inhibitors for the treatment of Schizophrenia” (Bioorg Med Chem Lett, 2012)
